Test results reported in ChEMBL document CHEMBL1123816, “Synthesis and antidepressant properties of novel 2-substituted 4,5-dihydro-1H-imidazole derivatives” (J Med Chem, 1987).

How the values were obtained:
[1] = selectivity ratio (Alpha-1[3H]-prazosin/Alpha2[3H]-clonidine)
[2] = target: T1, Adrenergic receptor alpha-1 (Rattus norvegicus, UniProt P15823+P23944+P43140); test: Ability to displace [3H]prazosin from alpha-1 adrenergic receptor in rat brain homogenates in vitro; type: tissue-based
T1 sequence (P15823 whole entry): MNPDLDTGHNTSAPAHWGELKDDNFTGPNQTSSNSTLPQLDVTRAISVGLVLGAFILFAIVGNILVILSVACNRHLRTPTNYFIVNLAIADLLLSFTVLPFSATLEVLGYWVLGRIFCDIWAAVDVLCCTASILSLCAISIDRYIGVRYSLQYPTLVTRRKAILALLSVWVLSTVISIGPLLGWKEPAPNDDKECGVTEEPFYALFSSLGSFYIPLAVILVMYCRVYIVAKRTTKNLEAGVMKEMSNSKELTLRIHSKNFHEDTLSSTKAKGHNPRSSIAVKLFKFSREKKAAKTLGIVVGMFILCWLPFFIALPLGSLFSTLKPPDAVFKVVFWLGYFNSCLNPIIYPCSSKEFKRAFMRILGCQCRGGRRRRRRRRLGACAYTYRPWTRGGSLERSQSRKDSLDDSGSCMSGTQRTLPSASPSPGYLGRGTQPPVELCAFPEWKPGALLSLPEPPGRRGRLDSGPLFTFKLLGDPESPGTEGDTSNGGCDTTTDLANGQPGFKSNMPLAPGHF
T1 sequence (P23944 whole entry): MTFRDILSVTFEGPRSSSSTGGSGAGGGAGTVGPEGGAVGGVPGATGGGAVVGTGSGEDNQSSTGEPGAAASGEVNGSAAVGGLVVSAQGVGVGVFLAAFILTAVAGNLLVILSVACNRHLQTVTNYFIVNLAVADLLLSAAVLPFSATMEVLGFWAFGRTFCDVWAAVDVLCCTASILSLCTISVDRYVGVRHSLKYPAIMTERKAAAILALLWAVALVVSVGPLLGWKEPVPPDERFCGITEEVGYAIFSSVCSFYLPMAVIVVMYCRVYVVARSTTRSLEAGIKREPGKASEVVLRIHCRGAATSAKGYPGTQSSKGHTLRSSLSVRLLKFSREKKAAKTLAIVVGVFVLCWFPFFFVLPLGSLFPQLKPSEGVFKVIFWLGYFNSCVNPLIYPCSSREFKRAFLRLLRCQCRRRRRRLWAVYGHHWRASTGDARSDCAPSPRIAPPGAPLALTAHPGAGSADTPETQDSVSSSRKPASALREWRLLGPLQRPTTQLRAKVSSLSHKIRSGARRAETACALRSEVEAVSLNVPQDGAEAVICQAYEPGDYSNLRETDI
T1 sequence (P43140 whole entry): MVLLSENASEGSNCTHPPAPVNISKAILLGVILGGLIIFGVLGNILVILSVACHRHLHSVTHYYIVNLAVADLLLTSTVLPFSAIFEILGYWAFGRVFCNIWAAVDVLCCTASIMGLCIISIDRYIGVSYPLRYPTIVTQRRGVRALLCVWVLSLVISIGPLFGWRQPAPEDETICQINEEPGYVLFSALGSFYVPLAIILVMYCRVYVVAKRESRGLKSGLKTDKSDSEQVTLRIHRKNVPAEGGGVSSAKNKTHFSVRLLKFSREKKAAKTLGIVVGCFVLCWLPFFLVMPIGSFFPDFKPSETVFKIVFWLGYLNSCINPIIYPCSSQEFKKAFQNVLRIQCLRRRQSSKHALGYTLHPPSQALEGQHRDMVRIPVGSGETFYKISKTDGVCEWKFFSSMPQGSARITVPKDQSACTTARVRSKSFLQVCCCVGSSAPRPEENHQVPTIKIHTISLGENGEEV
In short: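 Rat brain cortex membranes in 50 mM Tris pH 7.7, washed at 48000g, final resuspension 150 volumes. Incubated with 0.03 nM [3H]prazosin and graded test concentrations for 90 min at 25 °C. Unlabeled phentolamine (10 μM) defined nonspecific binding. Filtered on GF/B, scintillation counted. Triplicate assays; IC50 from logit plot converted to apparent Ki via Cheng–Prusoff.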

[3] = target: T2, Adrenergic receptor alpha-2 (Rattus norvegicus, UniProt P22086+P19328+P22909); test: In vitro antagonistic activity against alpha-2 adrenergic receptor in isolated electrically stimulated rat vas deferens (clonidine-induced decrease in twitch height); type: functional, tissue-based
T2 sequence (P22086 whole entry): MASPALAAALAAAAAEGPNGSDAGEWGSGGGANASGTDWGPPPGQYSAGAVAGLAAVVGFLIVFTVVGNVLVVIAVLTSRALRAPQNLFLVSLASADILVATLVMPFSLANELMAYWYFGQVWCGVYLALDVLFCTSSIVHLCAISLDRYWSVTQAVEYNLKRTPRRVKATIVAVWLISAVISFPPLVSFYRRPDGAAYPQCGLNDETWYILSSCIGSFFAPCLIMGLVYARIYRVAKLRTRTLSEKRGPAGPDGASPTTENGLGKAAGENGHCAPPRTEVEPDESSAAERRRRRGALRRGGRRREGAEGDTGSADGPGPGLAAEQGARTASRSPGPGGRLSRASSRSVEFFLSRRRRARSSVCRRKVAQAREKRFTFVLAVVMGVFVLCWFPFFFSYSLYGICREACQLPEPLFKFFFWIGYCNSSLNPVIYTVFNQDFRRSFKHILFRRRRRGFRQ
T2 sequence (P19328 whole entry): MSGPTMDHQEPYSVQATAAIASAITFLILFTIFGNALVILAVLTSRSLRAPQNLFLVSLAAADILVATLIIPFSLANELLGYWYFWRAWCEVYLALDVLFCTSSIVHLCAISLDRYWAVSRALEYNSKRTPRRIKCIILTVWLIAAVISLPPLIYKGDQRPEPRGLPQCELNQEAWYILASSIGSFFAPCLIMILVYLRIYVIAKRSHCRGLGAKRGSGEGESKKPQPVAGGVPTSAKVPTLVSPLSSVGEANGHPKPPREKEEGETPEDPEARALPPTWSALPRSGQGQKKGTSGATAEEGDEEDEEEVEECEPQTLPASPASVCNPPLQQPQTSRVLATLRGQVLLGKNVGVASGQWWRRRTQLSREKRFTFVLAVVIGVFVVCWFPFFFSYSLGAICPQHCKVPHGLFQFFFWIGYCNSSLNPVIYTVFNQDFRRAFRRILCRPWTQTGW
T2 sequence (P22909 whole entry): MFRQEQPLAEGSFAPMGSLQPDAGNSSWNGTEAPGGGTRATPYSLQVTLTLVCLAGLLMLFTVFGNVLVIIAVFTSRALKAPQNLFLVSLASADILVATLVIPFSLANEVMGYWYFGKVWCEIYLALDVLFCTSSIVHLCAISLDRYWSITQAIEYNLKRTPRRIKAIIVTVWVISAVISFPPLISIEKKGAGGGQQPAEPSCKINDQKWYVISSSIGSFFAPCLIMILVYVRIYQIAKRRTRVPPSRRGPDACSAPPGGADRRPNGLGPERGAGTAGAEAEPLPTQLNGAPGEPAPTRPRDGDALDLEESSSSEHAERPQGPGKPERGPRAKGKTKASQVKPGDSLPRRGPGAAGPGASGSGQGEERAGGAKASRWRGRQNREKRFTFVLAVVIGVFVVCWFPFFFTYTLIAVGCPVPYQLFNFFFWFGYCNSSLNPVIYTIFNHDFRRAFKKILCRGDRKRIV

Row | Ratio [1] | Ki [2] [nM] | pA2 [3] | Selectivity ratio [1] | SMILES
1 | 3.4 | 78 | 7.76 |  | C1=C(CC2=NCCN2)CCc2ccccc21.Cl [NAPAMEZOLE HYDROCHLORIDE]
2 |  | 148 | 7.19 | 12.3 | CC1=C(CC2=NCCN2)CCc2ccccc21.Cl
